# In ChEMBL document CHEMBL3588830, “Indole Alkaloids from Chaetomium globosum” (J Nat Prod, 2015):
# The source made the active and inactive calls. The calls are words filed in the database; no cut-off is given here.
# Experiments:
# [1] = Antioxidative activity assessed as DPPH radical scavenging activity at 93.9 uM; format: physicochemical
# [2] = Antioxidative activity assessed as ABTS cation radical scavenging activity at 108.3 uM; format: physicochemical
# [3] = system: Escherichia coli; assay: Antimicrobial activity against Escherichia coli 1.044 assessed as inhibition of microbial growth incubated at 37 degC for 24 hrs; format: functional; conditions: Escherichia coli, 1.044, 24 h
# In short: (§1)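 MIC by tube broth dilution in MHB. Samples were dissolved in DMSO, with final DMSO no more than 5% (v/v). Final dilutions ran from 50 to 0.19 μg/mL, with final bacteria at 1 × 10^8 CFU/mL. Tubes were incubated at 37 °C for 24 h. MIC was taken as the lowest concentration inhibiting visible growth.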
# [4] = Antioxidative activity assessed as superoxide anion radical scavenging activity at 90.9 uM; format: physicochemical
# [5] = system: Bacillus subtilis; assay: Antimicrobial activity against Bacillus subtilis 1.079 assessed as inhibition of microbial growth incubated at 37 degC for 24 hrs; format: functional; conditions: Bacillus subtilis, 1.079, 24 h; in short: as §1
# [6] = system: Fusarium graminearum; assay: Antimicrobial activity against Fusarium graminearum assessed as inhibition of microbial growth up to 100 ug/mL incubated at 31 degC for 72 hrs; format: functional, organism-based
# In short: (§2)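 Oxford cup diffusion assay on agar plates of potato extract 20% (w/v, boiled 20 min), dextrose 20.0 g/L and agar 17 g/L, seeded with the fungal strain. Plates incubated at 31 °C for 72 h.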
# [7] = Antioxidative activity assessed as superoxide anion radical scavenging activity at 61.3 uM; format: physicochemical
# [8] = system: Aspergillus niger; assay: Antimicrobial activity against Aspergillus niger assessed as inhibition of microbial growth incubated up to 100 ug/mL at 31 degC for 72 hrs; format: functional, organism-based
# In short: (§3)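 Oxford cup diffusion on agar plates of potato extract 20% (w/v, boiled 20 min), dextrose 20.0 g/L and agar 17 g/L, inoculated with the test fungus. Plates were incubated at 31 °C for 72 h.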
# [9] = system: Fusarium oxysporum f. sp. vasinfectum; assay: Antimicrobial activity against Fusarium vasinfectum assessed as inhibition of microbial growth up to 100 ug/mL incubated at 31 degC for 72 hrs; format: functional, organism-based; in short: as §3
# [10] = Antioxidative activity assessed as ABTS cation radical scavenging activity; format: physicochemical
# [11] = system: Saccharomyces cerevisiae; assay: Antimicrobial activity against Saccharomyces cerevisiae assessed as inhibition of microbial growth up to 100 ug/mL incubated at 31 degC for 72 hrs; format: functional, organism-based; in short: as §3
# [12] = system: Candida albicans; assay: Antimicrobial activity against Candida albicans assessed as inhibition of microbial growth up to 100 ug/mL incubated at 31 degC for 72 hrs; format: functional, organism-based; in short: as §3
# [13] = Antioxidative activity assessed as DPPH radical scavenging activity; format: physicochemical
# [14] = system: Candida albicans; assay: Antimicrobial activity against Candida albicans assessed as inhibition of microbial growth up to 200 ug/mL incubated at 31 degC for 72 hrs; format: functional, organism-based; in short: as §2
# [15] = system: Aspergillus niger; assay: Antimicrobial activity against Aspergillus niger assessed as inhibition of microbial growth incubated up to 200 ug/mL at 31 degC for 72 hrs; format: functional, organism-based; in short: as §2
# [16] = system: Fusarium oxysporum f. sp. vasinfectum; assay: Antimicrobial activity against Fusarium vasinfectum assessed as inhibition of microbial growth up to 200 ug/mL incubated at 31 degC for 72 hrs; format: functional, organism-based; in short: as §2
# [17] = system: Fusarium graminearum; assay: Antimicrobial activity against Fusarium graminearum assessed as inhibition of microbial growth up to 200 ug/mL incubated at 31 degC for 72 hrs; format: functional, organism-based; in short: as §2
# [18] = system: Saccharomyces cerevisiae; assay: Antimicrobial activity against Saccharomyces cerevisiae assessed as inhibition of microbial growth up to 200 ug/mL incubated at 31 degC for 72 hrs; format: functional, organism-based; in short: as §2
# [19] = Antioxidative activity assessed as superoxide anion radical scavenging activity at 88.3 uM; format: physicochemical
# [20] = Antioxidative activity assessed as ABTS cation radical scavenging activity at 103.7 uM; format: physicochemical
# [21] = Antioxidative activity assessed as DPPH radical scavenging activity at 89.9 uM; format: physicochemical
# [22] = Antioxidative activity assessed as superoxide anion radical scavenging activity; format: physicochemical
structure (smiles),measurement,setting,value
CN1C(=O)C2=CC3(n4cc(C[C@@]56SSSS[C@@](CO)(C(=O)N5C)N(C)C6=O)c5ccccc54)c4ccccc4N[C@@H]3N2C(=O)C1CO (some centres undefined),inhibition (INH),[1],< 10%
same,inhibition (INH),[2],< 20%
same,MIC,[3],> 50 µg/mL
same,inhibition (INH),[4],14.8%
same,MIC,[5],25 µg/mL
CC(C)=CCc1ccc2[nH]cc(C3=C(O)C(=O)C(O)(c4c[nH]c5ccc(CC=C(C)C)cc45)C(=O)C3=O)c2c1 (centres undefined),growth inhibition (GI),[6],inactive
same,inhibition (INH),[7],30.4%
same,growth inhibition (GI),[8],inactive
same,MIC,[3],> 50 µg/mL
same,growth inhibition (GI),[9],inactive
same,IC50,[10],45.2 µM
same,growth inhibition (GI),[11],inactive
same,growth inhibition (GI),[12],inactive
same,MIC,[5],50 µg/mL
same,IC50,[13],144 µM
O=C1O[C@H]([C@@H](O)CO)C(O)=C1O [ASCORBIC ACID],IC50,[10],0.01 µM
same,IC50,[13],0.02 µM
CN1C(=O)[C@]2(Cc3cn([C@]45C[C@@]67SS[C@@](CO)(C(=O)N6[C@H]4Nc4ccccc45)N(C)C7=O)c4ccccc34)SS[C@@]1(CO)C(=O)N2C [CHETOMIN],inhibition (INH),[1],< 10%
same,growth inhibition (GI),[14],inactive
same,growth inhibition (GI),[15],inactive
same,inhibition (INH),[2],< 20%
same,MIC,[3],> 50 µg/mL
same,growth inhibition (GI),[16],inactive
same,growth inhibition (GI),[17],inactive
same,inhibition (INH),[4],18.1%
same,growth inhibition (GI),[18],inactive
same,MIC,[5],0.78 µg/mL
CN1C(=O)[C@]2(Cc3cn([C@]45C[C@@]67SSS[C@@](CO)(C(=O)N6[C@H]4Nc4ccccc45)N(C)C7=O)c4ccccc34)SS[C@@]1(CO)C(=O)N2C [CHETOSEMINUDIN A],inhibition (INH),[19],51.5%
same,MIC,[3],> 50 µg/mL
same,inhibition (INH),[20],< 20%
same,inhibition (INH),[21],< 10%
same,MIC,[5],0.78 µg/mL
O=c1cc(-c2ccc(O)c(O)c2)oc2cc(O)cc(O)c12 [LUTEOLIN],IC50,[22],22.3 µM
COc1cccc(OC)c1C(=O)N[C@@H]1C(=O)N2[C@@H]1SC(C)(C)[C@@H]2C(=O)O [METHICILLIN],MIC,[5],0.78 µg/mL
